# Measurements from ChEMBL document CHEMBL3792306, “Antichagasic and trichomonacidal activity of 1-substituted 2-benzyl-5-nitroindazolin-3-ones and 3-alkoxy-2-benzyl-5-nitro-2H-indazoles” (Eur J Med Chem, 2016).
# Tests used:
# Trichomonas vaginalis [1] = assay: Trichomonacidal activity against metronidazole-sensitive Trichomonas vaginalis JH31A#4 trophozoites after 24 hrs by resazurin dye based fluorescence assay; assay type: functional, organism-based; conditions: JH31A#4, 24 h
# Outline: (§1)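 Trophozoites in TYM with 10% FBS, 37 °C, 5% CO₂, seeded at 10⁵/mL in glass tubes. After 5 h, compounds added at 9.37–300 µM final (DMSO <0.2%). Viability read by resazurin fluorimetry after 24 h at 37 °C. Metronidazole 25 µM as reference. At least two runs in triplicate; IC50 with 95% limits by probit.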
# Trypanosoma cruzi [2] = assay: Antichagasic activity against Trypanosoma cruzi CL-B5 intracellular amastigotes in mouse L929 cells assessed as growth inhibition after 7 days by beta galactosidase reporter gene assay; assay type: functional, organism-based; conditions: CL-B5, L929, 168 h
# Outline: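 L929 fibroblasts (10,000/well, MEM) infected overnight at 33 °C, 5% CO₂ with CL-B5 lacZ tissue-culture trypomastigotes (1:6 cell:parasite). Washed, then 7 days with compound in fresh MEM. CPRG (400 µM final, pH 7.4) in 3% Triton X-100 for 3 h at 37 °C, A595. Triplicates; IC50 from %amastigote growth inhibition curves, mean ± SD.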
# [3] = Selectivity index, ratio of CC50 for african green monkey Vero cells to IC50 for metronidazole-sensitive Trichomonas vaginalis JH31A#4 trophozoites; assay type: functional
# Outline: (§2)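 Selectivity index = Vero CC50 (24 h resazurin, probit) divided by trophozoite IC50 (24 h resazurin, probit) for the named T. vaginalis isolate.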
# [4] = Selectivity index, ratio of LC50 for mouse L929 cells to IC50 for Trypanosoma cruzi CL-B5 lacZ epimastigotes […]; assay type: toxicity, cell-based; conditions: read-out: Ratio LC50/IC50
# Outline: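 SI = LC50 (L929, 48 h resazurin) / epimastigote IC50. […] CPRG (200 µM final, 0.9% Triton X-100, pH 7.4) added for 3 h at 37 °C, A595 read. Triplicates, n = 3; IC50 from %EGI curves.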
# [5] = Cytotoxicity against african green monkey Vero cells assessed as inhibition of cell growth at 300 uM after 24 hrs by resazurin dye based fluorescence assay; conditions: chlorocebus sabaeus, read-out: Activity
# [6] = Cytotoxicity against mouse L929 cells after 48 hrs by resazurin assay; assay type: cell-based; conditions: read-out: LC50
# Outline: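 L929 fibroblasts, 15×10^3 cells/well in MEM, attached 3 h. Exposed to compounds for 48 h at 37 °C, 5% CO2. Resazurin (2 mM solution in PBS) added for 3 h; fluorescence read at 535/590 nm to give % cytotoxicity. Triplicate wells, three independent runs. LC50 taken from concentration vs %C curves, mean ± SD.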
# [7] = Cytotoxicity against african green monkey Vero cells assessed as inhibition of cell growth after 24 hrs by resazurin dye based fluorescence assay; conditions: chlorocebus sabaeus
# Outline: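 Vero CCL-81 cells (50,000/well, RPMI with 10% FBS) attached 6 h at 37 °C, then 24 h with compound. Resazurin added for 3 h, fluorescence at ex 535/em 590 nm. Triplicates in two independent assays; CC50 and 95% confidence limits by probit analysis.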
# [8] = Selectivity index, ratio of LC50 for mouse L929 cells to IC50 for Trypanosoma cruzi CL-B5 lacZ amastigotes in mouse L929 cells; assay type: toxicity, cell-based; conditions: read-out: Ratio LC50/IC50
# Outline: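 SI = LC50 (L929, 48 h resazurin) / amastigote IC50. Amastigotes: L929 cells (10,000/well, MEM) infected overnight at 33 °C with CL-B5 lacZ tissue-culture trypomastigotes (1:6 cell:parasite), washed, then exposed to compounds for 7 days. CPRG (400 µM final, 3% Triton X-100, pH 7.4) added for 3 h at 37 °C, A595 read. Triplicates; IC50 from %AGI curves. Assayed only when epimastigote SI warranted.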
# Trypanosoma cruzi [9] = assay: Antichagasic activity against Trypanosoma cruzi CL-B5 epimastigotes […] assessed as growth inhibition after 72 hrs by beta galactosidase reporter gene assay; assay type: functional, organism-based
# Outline: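 Then CPRG (200 µM final, pH 7.4) in Triton X-100 added for 3 h at 37 °C, A595 read. Triplicates, three independent runs; IC50 from dose–response of %growth inhibition, mean ± SD.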
# [10] = Selectivity index, ratio of CC50 for african green monkey Vero cells to IC50 for metronidazole-resistant Trichomonas vaginalis IR78 trophozoites; assay type: functional; outline: as §2
# Trichomonas vaginalis [11] = assay: Trichomonacidal activity against metronidazole-resistant Trichomonas vaginalis IR78 trophozoites after 24 hrs by resazurin dye based fluorescence assay; assay type: functional, organism-based; conditions: IR78, 24 h; outline: as §1
SMILES,IC50 (Trichomonas vaginalis [1]),IC50 (Trypanosoma cruzi [2]),Ratio CC50/IC50 [3],selectivity ratio [4],"inhibition at 24 h, 300 µM [5]",CC50 at 48 h [6],CC50 at 24 h [7],selectivity ratio [8],IC50 (Trypanosoma cruzi [9]),Ratio CC50/IC50 [10],IC50 (Trichomonas vaginalis [11])
CN(C)C(=O)CCCn1c2ccc([N+](=O)[O-])cc2c(=O)n1Cc1ccccc1,48.9 µM,0.54 µM,>6.1,> 66.3,< 20%,> 256 µM,> 300 µM,> 474,3.86 µM,,
O=[N+]([O-])c1ccc2nn(Cc3ccccc3)c(OCCO)c2c1,9.82 µM,,>30.5,,14.7%,> 256 µM,> 300 µM,,> 256 µM,>6,49.8 µM
C#CCn1c2ccc([N+](=O)[O-])cc2c(=O)n1Cc1ccccc1,261 µM,3.02 µM,,18.1,,195 µM,,64.7,10.8 µM,,
CNC(=O)CCCn1c2ccc([N+](=O)[O-])cc2c(=O)n1Cc1ccccc1,182 µM,1.5 µM,,> 19.3,,> 256 µM,,> 171,13.3 µM,,
CCOCCCn1c2ccc([N+](=O)[O-])cc2c(=O)n1Cc1ccccc1,362 µM,3.31 µM,,25.9,,170 µM,,51.5,6.57 µM,,
COC(=O)CCn1c2ccc([N+](=O)[O-])cc2c(=O)n1Cc1ccccc1,376 µM,2.93 µM,,> 27.9,,> 256 µM,,> 87.4,9.19 µM,,
C=Cn1c2ccc([N+](=O)[O-])cc2c(=O)n1Cc1ccccc1,258 µM,0.47 µM,,58.4,,160 µM,,341,2.75 µM,,
N#CCn1c2ccc([N+](=O)[O-])cc2c(=O)n1Cc1ccccc1,,3.5 µM,,> 21.9,,> 256 µM,,> 73.1,11.7 µM,,
C=CCn1c2ccc([N+](=O)[O-])cc2c(=O)n1Cc1ccccc1,359 µM,1.58 µM,,45.9,,192 µM,,122,4.19 µM,,
COCCn1c2ccc([N+](=O)[O-])cc2c(=O)n1Cc1ccccc1,285 µM,2.29 µM,,> 39,,> 256 µM,,> 112,6.56 µM,,
CCOC(=O)CCCOc1c2cc([N+](=O)[O-])ccc2nn1Cc1ccccc1,20.6 µM,25.4 µM,,> 10.2,,> 256 µM,,> 10.1,25.1 µM,,
O=c1c2cc([N+](=O)[O-])ccc2n(CCCO)n1Cc1ccccc1,128 µM,0.25 µM,,> 152,,> 256 µM,,> 1024,1.68 µM,,
O=c1c2cc([N+](=O)[O-])ccc2n(CCBr)n1Cc1ccccc1,348 µM,1.14 µM,,> 120,,> 256 µM,,> 225,2.13 µM,,
COC(=O)CCOc1c2cc([N+](=O)[O-])ccc2nn1Cc1ccccc1,43 µM,,>7,,< 20%,> 256 µM,> 300 µM,,> 256 µM,,
CC(=O)OCCn1c2ccc([N+](=O)[O-])cc2c(=O)n1Cc1ccccc1,266 µM,0.25 µM,,> 47.1,,> 256 µM,,> 1024,5.43 µM,,
Cc1ncc([N+](=O)[O-])n1CCO [METRONIDAZOLE],1.43 µM,,>100,,,,> 600 µM,,,>100,5.78 µM
